3 compounds from publication PMC5695149 (Theranostics, 2017) can be followed below.

Molecules are shown by their SMILES. Starred links: 1 amine or outer side, 2 acyl side, 3 side chain; linkers in the order of their positions; H or OH if unused. Positions of bridges follow the written chain, without caps; N, C: chain ends. Non-standard residues stand in square brackets, D forms with d. Residues, ends and D or L forms follow the SMILES beside them. hNle(4R-Ph,7-yl) = O=C([C@H](C[C@@H](CCC[*:3])c1ccccc1)N[*:1])[*:2]; X1 = C[C@H](CCC[*:3])C[C@H](N[*:1])C(=O)[*:2]

In data set [1] the test system is caspase-3. The experiment in a line: Caspase-3 activity assay, PA-1. It counts as cell-based, human. Put shortly:
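Apoptosis in PA-1 cells was read as caspase-3 activity after exposing the cells to a caspase-3-specific substrate.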

Data set [2] relates to p53. The experiment in a line: p53 accumulation kinetics in HCT-116 Venus knock-in cell line. The class given is cell-based. The conditions noted are these: HCT-116 p53-VKI; PhR 40 µM; nutlin-3a 0.5 or 5 µM (Fig. S9 legend).
Data set [3] concerns PA-1 xenograft. The data set is described as follows: Antitumor efficacy in PA-1 human xenograft model. The class given is in vivo, mice. The settings on record: for mice that died during the treatment period: 21 days of treatment. Put shortly: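 Female athymic nude mice (BALB/c nu, 6 weeks) received 1 × 10^7 PA-1 cells in DMEM subcutaneously in the lower flank. After 10-15 days, mice with 100-150 mm3 tumors were randomized into 3 groups of 5-6. Test compound at 10 mg/kg, or PBS as negative control, was injected intratumorally every 2 days from day 0 for 21 days. Mice were followed a further 24 days; survival plotted as Kaplan-Meier curves.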
(Xenograft models place foreign cells or tissue in a host animal.)

Data set [4] addresses T1, MDMX (Homo sapiens, UniProt O15151).
T1 sequence (O15151 1-490): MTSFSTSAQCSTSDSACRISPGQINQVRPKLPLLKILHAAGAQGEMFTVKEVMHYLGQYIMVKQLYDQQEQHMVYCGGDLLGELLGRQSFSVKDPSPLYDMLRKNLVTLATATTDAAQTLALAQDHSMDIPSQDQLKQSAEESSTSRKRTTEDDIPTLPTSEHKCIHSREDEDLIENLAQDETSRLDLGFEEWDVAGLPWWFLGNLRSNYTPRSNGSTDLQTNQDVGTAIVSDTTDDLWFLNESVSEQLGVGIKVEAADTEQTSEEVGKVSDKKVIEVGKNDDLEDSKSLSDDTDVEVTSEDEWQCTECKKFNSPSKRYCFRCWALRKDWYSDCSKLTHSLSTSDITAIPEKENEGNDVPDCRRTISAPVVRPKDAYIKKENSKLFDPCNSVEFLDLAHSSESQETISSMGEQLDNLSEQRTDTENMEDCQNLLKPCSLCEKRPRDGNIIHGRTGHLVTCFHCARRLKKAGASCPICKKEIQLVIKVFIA
The data set is described as follows: Fluorescence polarization assay, FITC-labeled peptide with GST-labeled MDMX. The class given is binding. The settings on record: compared within the library. Put shortly:
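Fluorescence polarization: FITC-labelled peptide (10 or 20 nM) incubated with MDMX protein in 140 mM NaCl, 50 mM Tris pH 8.0 for 1 h at room temperature. Peptide concentration set from FITC absorbance at 494 nm. Kd obtained by nonlinear regression of dose-response curves.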

The subject of data set [5] is Skov-3 cells. The experiment in a line: Cell viability. The conditions noted are these: Skov-3 (mutant p53), up to 50 μM, 48 h. It counts as cell-based. In short, it runs like this:
(§1)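 MTT assay: cells at 5 × 10^3/well were exposed to test compound (3.12, 6.25, 12.5, 25, 50 µM) in serum-free medium for 4 h. Serum was then restored for a further 44 h. MTT (5 mg/mL in PBS) was added for 4 h at 37 °C, 5% CO2. Formazan was dissolved in DMSO and absorbance read at 490 nm. At least three independent measurements, SEM shown.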

For data set [6], the system named is MDA-231 cells. The experiment in a line: Cell viability. The settings on record: MDA-231 (mutant p53), up to 50 μM, 48 h. The class given is cell-based. In short, it runs like this: as §1
Data set [7] concerns HEK-293 cells. The experiment in a line: Cell viability. The settings on record: HEK-293 normal cells, 3.12-50 µM, 48 h. It counts as cell-based. Put shortly: (§2)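 MTT viability assay. Cells were seeded at 5 × 10³/well and given the test compound at 3.12, 6.25, 12.5, 25 or 50 µM in serum-free medium for 4 h. Serum was then replaced and cells incubated a further 44 h. MTT (5 mg/mL in PBS) was added for 4 h at 37 °C, 5% CO2, and formazan was dissolved in DMSO. A490 was read. SEM from at least three independent measurements.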

The subject of data set [8] is QSG-7701 cells. The data set is described as follows: Cell viability. The class given is cell-based. The settings on record: QSG-7701 normal cells, 3.12-50 µM, 48 h. Put shortly:
as §2

For data set [9], the system named is p53. The experiment in a line: Western blot of p53 expression, PA-1. It counts as cell-based, human. The conditions noted are these: PA-1, 40 µM peptide, 48 h. Put shortly: (§3)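 Cells in 6-well plates were treated 48 h, then lysed in Tris-SDS buffer (pH 6.8). 20 μg protein was run on 10% SDS-PAGE and transferred to nitrocellulose. Blots were probed overnight at 4 °C with rabbit monoclonal anti-p53 (1:500), with pan-actin (1:1000) as reference. Goat secondary antibodies were applied 1 h at room temperature, with chemiluminescent detection.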
For orientation: A western blot detects proteins with antibodies after separation by electrophoresis.

Data set [10] concerns p53. The experiment in a line: Western blot of p53 expression, MCF-7. It counts as cell-based. The conditions noted are these: MCF-7, 40 µM peptide, 48 h. Put shortly: as §3
The subject of data set [11] is PA-1 cells. The data set is described as follows: Cellular uptake of FITC-labelled peptides, confocal microscopy and FACS, PA-1. It counts as cell-based, human. The settings on record: 37°C, 2 h.
Data set [12] deals with MCF-7 cells. The experiment in a line: Cellular uptake of FITC-labelled peptides, confocal microscopy, MCF-7. The class given is cell-based. The conditions noted are these: MCF-7, FITC-labeled peptide, 37°C, 2 h. In short, it runs like this: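 Cells in DMEM + 10% FBS (50000/well) were grown 1 day to ~80% adherence. FITC-labelled peptide (1 mM DMSO stock) was added to 5 µM final at 37 °C. Cells were washed 3× in PBS, fixed in 4% formaldehyde for 10 min, stained with DAPI 1 μg/mL for 5 min, and imaged by confocal microscopy. PA-1 uptake was also quantified by flow cytometry.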

Data set [13] has as its target p53-MDM2 binding (Homo sapiens, UniProt Q00987). The data set is described as follows: Immunoprecipitation of p53-MDM2 from PA-1 cell lysates, western blotting. The settings on record: PA-1, 40 μM, 4 h, versus DMSO control, 10% FBS. The class given is cell-based. In short, it runs like this: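 Exponentially growing PA-1 cells received the test compound or an equal volume of DMSO. Cells were lysed in 50 mM Tris pH 8.0, 150 mM NaCl, 1 mM EDTA, 0.5% NP-40. Extract (500 µg) was precleared 2 h on protein G Sepharose, then incubated with rabbit monoclonal anti-p53 or mouse monoclonal anti-MDM2. Complexes were captured on protein G beads overnight at 4 °C and washed five times in cold lysis buffer. Western blots were probed for p53, MDM2 and pan-actin.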

Data set [14] concerns sox2 and foxA2 genes. The experiment in a line: RT-qPCR of stemness and differentiation genes, PA-1. It counts as cell-based, human. The conditions noted are these: PA-1, 40 µM, 48 h. In short, it runs like this:
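Exponentially growing PA-1 cells were seeded in 6-well plates and treated 48 h with 40 µM peptide; nutlin-3a at 1 µM was the comparator. mRNA was quantified by real-time qPCR and expressed as fold increase. Triplicates from three independent experiments, SEM shown.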
In general terms: In qPCR the cycle at which signal appears reflects the starting amount.

Data set [15] has as its system PA-1 cells. The experiment in a line: Annexin-V/PI apoptosis assay, PA-1. It counts as cell-based, human. The settings on record: PA-1, 40 μM peptides or 5 μM nutlin-3a, 48 h. In short, it runs like this: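 Exposed PA-1 cells were stained with Annexin-V/PI. Apoptotic cells were counted as the sum of quadrants Q1+Q2+Q3 and reported as a ratio of total cells.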
The subject of data set [16] is PA-1 cells. The data set is described as follows: Cell cycle analysis by PI staining and flow cytometry, PA-1. The conditions noted are these: PA-1, 40 μM peptides or 5 μM nutlin-3a, 48 h. It counts as cell-based, human.
Data set [17] deals with QSG-7701 cells. The experiment in a line: Cell cycle analysis by PI staining and flow cytometry, QSG-7701. It counts as cell-based. The settings on record: QSG-7701, 48 h, PI staining.
Data set [18] is described as follows: Mice voluntary cage-wheel exercise assay. It counts as in vivo. The settings on record: BALB/c mice, 10 mg/kg subcutaneous, 20 days. Put shortly:
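BALB/c mice were randomly split into two groups given a single subcutaneous injection of PBS or test compound (10 mg/kg). Voluntary cage-wheel running cycles were recorded over 20 days after injection.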

Data set [19] in a line: Histological analysis. It counts as in vivo. The conditions noted are these: 21 days after injection, compared with PBS-treated mice. In short, it runs like this: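 Tumor, heart, liver, spleen, lung, kidney and brain were harvested 21 days after injection. Tissue sections were stained with hematoxylin and eosin and examined for histological changes.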
The test system of data set [20] is p53 and p21. The data set is described as follows: Immunohistochemistry of tumor tissues. The class given is in vivo, mice. The conditions noted are these: PA-1 xenograft tumor tissue, 10 mg/kg.
Where [21] appears, read: PA-1 xenograft, 10 mg/kg every other day.

Chain of p53-MDM2 binding (Q00987 whole entry): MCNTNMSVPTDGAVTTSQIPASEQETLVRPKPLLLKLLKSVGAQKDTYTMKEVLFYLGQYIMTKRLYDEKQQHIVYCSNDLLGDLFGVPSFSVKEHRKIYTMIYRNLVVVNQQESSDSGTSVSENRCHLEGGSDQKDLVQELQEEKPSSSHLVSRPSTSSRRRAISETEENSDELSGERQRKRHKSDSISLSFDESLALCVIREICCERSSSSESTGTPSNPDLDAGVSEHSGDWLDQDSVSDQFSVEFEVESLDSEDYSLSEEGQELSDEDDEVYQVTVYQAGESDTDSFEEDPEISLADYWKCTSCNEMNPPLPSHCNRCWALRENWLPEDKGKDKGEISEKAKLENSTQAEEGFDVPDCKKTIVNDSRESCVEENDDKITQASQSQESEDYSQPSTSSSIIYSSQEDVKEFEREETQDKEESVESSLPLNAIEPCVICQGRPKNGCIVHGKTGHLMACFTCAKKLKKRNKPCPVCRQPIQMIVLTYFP

On to `COc1ccc(C2=N[C@@H](c3ccc(Cl)cc3)[C@@H](c3ccc(Cl)cc3)N2C(=O)N2CCNC(=O)C2)c(OC(C)C)c1` [nutlin-3a], for which the “apoptosis by caspase-3 activity” value in data set [1] (PA-1, at a low dose) is listed as “minimal apoptosis”. For the same compound, the caspase-3 activity result in [1] (PA-1, at higher doses (>5 μM)) is listed as “no caspase-3 activity was detected”. Moreover, in [2], the “time to highest levels of p53 and p21” value was found to be 48 h. Besides, in data set [3] (setting [21]), the “mice death in the first week of treatment” value was 20% and the “mice that died during the treatment period” value is given as “three in ten”. The “tumor growth inhibition (TGI)” value in data set [3] (PA-1 xenograft, athymic nude mice, 10 mg/kg every other day, intratumoral injection, 3 weeks) is on record as 30%.
`CC(=O)N[C@@H](CC(C)C)C(=O)N[C@H](C(=O)N[C@@H](Cc1ccccc1)C(=O)N[C@H]1CSCCC[C@@H](C)C[C@@H](C(=O)N[C@@H](CCC(N)=O)C(=O)N[C@@H](CC(C)C)C(=O)N[C@H](C(=O)N[C@@H](CO)C(N)=O)[C@@H](C)O)NC(=O)[C@H](Cc2c[nH]c3ccccc23)NC(=O)[C@H](Cc2ccc(O)cc2)NC(=O)[C@H](Cc2c[nH]cn2)NC1=O)[C@@H](C)O` [MeR] (Ac-LTFCHYW[X1]QLTS-NH2; thioether 4-8; N-terminus assumed): the “binding ability toward MDMX” value in [4] was “highest binding abilities”. The “effect on cell viability” value in data set [5] and in data set [6] was “Negligible effects” in each case. Also, the “effect on cell growth and proliferation” value in data set [7] was “little effect on the cell growth and proliferation”; in data set [8] it was “little effect on the cell growth and proliferation”. For the same compound, the “p53 expression (western blot)” value in data set [9] and in [10] was “upregulated” throughout.
With `CC(=O)N[C@@H](CC(C)C)C(=O)N[C@H](C(=O)N[C@@H](Cc1ccccc1)C(=O)N[C@H]1CSCCC[C@@H](c2ccccc2)C[C@@H](C(=O)N[C@@H](CCC(N)=O)C(=O)N[C@@H](CC(C)C)C(=O)N[C@H](C(=O)N[C@@H](CO)C(N)=O)[C@@H](C)O)NC(=O)[C@H](Cc2c[nH]c3ccccc23)NC(=O)[C@H](Cc2ccc(O)cc2)NC(=O)[C@H](Cc2c[nH]cn2)NC1=O)[C@@H](C)O` [PhR] (Ac-LTFCHYW[hNle(4R-Ph,7-yl)]QLTS-NH2; thioether 4-8; N-terminus assumed), the “binding ability toward MDMX” value in [4] was “highest binding abilities”. Further, the “effect on cell viability” value in data set [5] and in data set [6] was “Negligible effects” each time. For the same compound, the “effect on cell growth and proliferation” value in data set [7] is “little effect on the cell growth and proliferation”; in data set [8] it was “little effect on the cell growth and proliferation”. Moreover, the “cellular uptake, comparison” value is “higher cellular uptake than MeR” in [11] (PA-1, 5 µM FITC-labelled peptide, confocal and flow cytometry); “higher cellular uptake than MeR” in data set [12]. The “internalization, live cell confocal imaging” value in data set [11] (PA-1, 5 uM, live cells) is “internalized into the cells both in the cytoplasm and nucleus”. Besides, the “MDM2 protein bound to p53 (IP and western blotting)” value in [13] is “substantial reduction of MDM2 protein bound to p53”. Besides, the “p53 expression (western blot)” value in [9] and in data set [10] was “upregulated” throughout. Also, in [14], the “expression of differentiation gene foxA2 (qPCR)” value is reported as “upregulation”. The “expression of stemness gene sox2 (qPCR)” value in [14] is “significant downregulation”. The “apoptotic effect (Annexin-V/PI)” value in data set [15] is “more pronounced in PA-1 than those of MeR and nutlin-3a”. The cell-cycle arrest result in data set [16] was “more effective in inducing cell-cycle arrest in the G2/M phase than MeR and nutlin-3a”. Also, the “cell-cycle arrest in normal cell line” value in data set [17] is on record as “did not induce cell cycle arrest”. Further, the “apoptosis by caspase-3 activity” value in data set [1] (PA-1, dose ladder) is given as “dose-dependent apoptosis”. For the same compound, the “time to highest levels of p53 and p21” value in data set [2] was 12 h. Besides, the “mice that died during the treatment period” value in [3] (setting [21]) was “no mice died”. Further, the “survival (Kaplan-Meier)” value in [3] (treated for 21 days and raised for another 24 days post treatment) was “able to prolong the lives of the mice”. In data set [18], the “voluntary running cycles versus PBS group” value is given as “no significant differences”. Besides, the “histological changes of major organs (H&E)” value in data set [19] was “no signs of organ lesions”. In data set [20], the “p53 and p21 expression in tumor tissues (immunohistochemistry)” value was “higher expression levels of p53 and p21”.
